Measured values as given in ChEMBL document CHEMBL1152507, “An extended study of dimeric phenyl tropanes” (Bioorg Med Chem, 2009).

Key:
[1] = target: Sodium-dependent dopamine transporter (Homo sapiens, UniProt Q01959); experiment: Displacement of [125I]methyl 3-(4-iodophenyl)-8-methyl-8-aza-bicyclo[3.2.1]octane-2-carboxylate from human recombinant DAT expressed in african green monkey COS1 cells by liquid scintillation counting; type: cell-based, COS-1
Summary of the method: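 Membranes from COS-1 cells stably expressing cloned human transporter; cells scraped, homogenized in ice-cold 150 mM NaCl/50 mM Tris/20 mM EDTA, pelleted at 12,000g, resuspended in PBSCM, stored at -80 °C. 5 µg protein/well incubated with test drug and 0.1–0.25 nM 125I-radioligand for 1 h at 20 °C. Filtered on PEI-presoaked GF/B filters, washed thrice with ice-cold water.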

[2] = target: Sodium-dependent serotonin transporter (Homo sapiens, UniProt P31645); experiment: Displacement of [125I]methyl 3-(4-iodophenyl)-8-methyl-8-aza-bicyclo[3.2.1]octane-2-carboxylate from human recombinant SERT expressed in african green monkey COS1 cells by liquid scintillation counting; type: cell-based, COS-1
Chain of Sodium-dependent serotonin transporter (P31645 whole entry): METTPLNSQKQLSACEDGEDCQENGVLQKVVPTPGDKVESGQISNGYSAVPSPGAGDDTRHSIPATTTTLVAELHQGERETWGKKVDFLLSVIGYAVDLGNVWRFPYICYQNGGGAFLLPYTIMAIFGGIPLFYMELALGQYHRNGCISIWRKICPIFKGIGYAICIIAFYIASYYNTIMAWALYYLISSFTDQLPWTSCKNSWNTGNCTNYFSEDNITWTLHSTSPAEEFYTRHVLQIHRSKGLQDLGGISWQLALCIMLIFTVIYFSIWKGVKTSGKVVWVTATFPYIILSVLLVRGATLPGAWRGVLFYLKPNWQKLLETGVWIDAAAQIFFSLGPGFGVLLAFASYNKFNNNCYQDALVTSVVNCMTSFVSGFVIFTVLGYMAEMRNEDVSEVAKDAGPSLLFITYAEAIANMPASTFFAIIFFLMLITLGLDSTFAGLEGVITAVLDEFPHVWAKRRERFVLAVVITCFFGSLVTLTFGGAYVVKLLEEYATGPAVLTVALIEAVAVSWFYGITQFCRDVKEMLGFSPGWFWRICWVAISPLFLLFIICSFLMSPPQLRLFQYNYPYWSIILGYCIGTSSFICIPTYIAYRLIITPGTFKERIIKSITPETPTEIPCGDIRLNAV
Summary of the method: (§1)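 Membranes from COS-1 cells stably expressing cloned human transporter; cells scraped, homogenized in ice-cold 150 mM NaCl/50 mM Tris/20 mM EDTA, pelleted at 12,000g, resuspended in PBSCM, stored at -80 °C. Filtered on PEI-presoaked GF/B filters, washed thrice with ice-cold water.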

[3] = target: Sodium-dependent noradrenaline transporter (Homo sapiens, UniProt P23975); experiment: Displacement of [125I]methyl 3-(4-iodophenyl)-8-methyl-8-aza-bicyclo[3.2.1]octane-2-carboxylate from human recombinant NET expressed in african green monkey COS1 cells by liquid scintillation counting; type: cell-based, COS-1; summary of the method: as §1
Chain of Sodium-dependent noradrenaline transporter (P23975 whole entry): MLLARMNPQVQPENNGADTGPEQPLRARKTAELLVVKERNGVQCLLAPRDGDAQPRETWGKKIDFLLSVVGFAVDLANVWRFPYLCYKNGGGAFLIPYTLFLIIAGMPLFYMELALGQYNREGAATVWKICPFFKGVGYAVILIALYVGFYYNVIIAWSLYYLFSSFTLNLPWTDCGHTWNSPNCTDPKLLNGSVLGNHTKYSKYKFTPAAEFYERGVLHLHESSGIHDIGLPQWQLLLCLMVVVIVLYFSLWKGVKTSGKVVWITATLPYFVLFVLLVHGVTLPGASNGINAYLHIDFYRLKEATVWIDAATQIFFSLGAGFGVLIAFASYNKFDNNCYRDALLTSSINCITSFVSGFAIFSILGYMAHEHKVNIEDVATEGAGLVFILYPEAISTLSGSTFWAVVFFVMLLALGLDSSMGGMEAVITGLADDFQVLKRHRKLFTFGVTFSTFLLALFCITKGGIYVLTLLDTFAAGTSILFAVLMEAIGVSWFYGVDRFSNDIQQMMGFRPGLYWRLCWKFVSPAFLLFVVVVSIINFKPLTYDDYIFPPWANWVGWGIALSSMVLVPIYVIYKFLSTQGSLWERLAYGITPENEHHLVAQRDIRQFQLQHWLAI

[4] = organism: Homo sapiens; experiment: Selectivity ratio of Ki for human SERT to Ki for human DAT
[5] = organism: Homo sapiens; experiment: Selectivity ratio of Ki for human NET to Ki for human DAT

Chain of Sodium-dependent dopamine transporter (Q01959 whole entry): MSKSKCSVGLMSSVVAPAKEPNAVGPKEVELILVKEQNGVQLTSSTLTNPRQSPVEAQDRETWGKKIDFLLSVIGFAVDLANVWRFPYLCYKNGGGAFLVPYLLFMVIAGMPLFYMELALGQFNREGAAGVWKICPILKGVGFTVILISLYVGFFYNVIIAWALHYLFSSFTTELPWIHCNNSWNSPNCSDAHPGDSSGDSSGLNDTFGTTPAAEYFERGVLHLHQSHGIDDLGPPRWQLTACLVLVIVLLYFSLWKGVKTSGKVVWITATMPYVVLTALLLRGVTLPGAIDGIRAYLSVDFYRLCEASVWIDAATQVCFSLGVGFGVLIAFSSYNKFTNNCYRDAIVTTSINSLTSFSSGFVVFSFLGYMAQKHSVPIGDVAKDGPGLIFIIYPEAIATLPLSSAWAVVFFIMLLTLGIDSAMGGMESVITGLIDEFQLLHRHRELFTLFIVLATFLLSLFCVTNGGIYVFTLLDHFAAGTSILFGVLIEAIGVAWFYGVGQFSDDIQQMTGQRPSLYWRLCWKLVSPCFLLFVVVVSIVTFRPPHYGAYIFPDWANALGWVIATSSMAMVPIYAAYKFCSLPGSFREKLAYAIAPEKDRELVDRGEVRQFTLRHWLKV

`CN1C2CCC1[C@@H](C(=O)OCc1cn(CCCCCCOC(=O)[C@H]3C4CCC(C[C@@H]3c3ccc(Cl)cc3)N4C)nn1)[C@@H](c1ccc(Cl)cc1)C2` (stereo partly specified) gave a Ki [1] of 1 nM, a Ki [2] of 0.86 nM and a Ki [3] of 8.5 nM. It also gave a Ratio Ki [4] of 0.86 and a Ratio Ki [5] of 8.5.
Work on `CN1C2CCC1[C@@H](C(=O)NCc1ccc(CCNC(=O)[C@H]3C4CCC(C[C@@H]3c3ccc(Cl)cc3)N4C)cc1)[C@@H](c1ccc(Cl)cc1)C2` (stereo partly specified) yielded a Ki [1] of 20 nM, a Ki [2] of 65 nM and a Ki [3] of 100 nM. For the same molecule, the Ratio Ki [4] was 3.3 and the Ratio Ki [5] was 5.2.
`CN1C2CCC1[C@@H](C(=O)NCCC1CCN(C(=O)[C@H]3C4CCC(C[C@@H]3c3ccc(Cl)cc3)N4C)CC1)[C@@H](c1ccc(Cl)cc1)C2` (stereo partly specified) gave a Ki [1] of 180 nM, a Ki [2] of 2500 nM and a Ki [3] of 440 nM. For the same molecule, the Ratio Ki [4] was 14 and the Ratio Ki [5] was 2.5.
With `CN1C2CCC1[C@@H](C(=O)Nc1ccc(CNC(=O)[C@H]3C4CCC(C[C@@H]3c3ccc(-c5ccsc5)cc3)N4C)cc1)[C@@H](c1ccc(-c3ccsc3)cc1)C2` (stereo partly specified) the Ki [1] was 800 nM, the Ki [2] was 730 nM and the Ki [3] was 2700 nM. For the same molecule, the Ratio Ki [4] was 0.92 and the Ratio Ki [5] was 3.4.
Molecule `CN1C2CCC1[C@@H](C(=O)Nc1ccc(CCNC(=O)[C@H]3C4CCC(C[C@@H]3c3ccc(Cl)cc3)N4C)cc1)[C@@H](c1ccc(Cl)cc1)C2` (stereo partly specified) has a Ki [1] of 6.6 nM, a Ki [2] of 2600 nM and a Ki [3] of 180 nM. It also gave a Ratio Ki [4] of 390 and a Ratio Ki [5] of 27.
In the case of `COC(=O)[C@@H]1C2CCC(C[C@@H]1c1ccc(Cl)cc1)N2C` (stereo partly specified), the Ki [1] is reported as 2.7 nM.
Molecule `CN1C2CCC1[C@@H](C(=O)NCc1ccc(CCNC(=O)[C@H]3C4CCC(C[C@@H]3c3ccc(-c5ccsc5)cc3)N4C)cc1)[C@@H](c1ccc(-c3ccsc3)cc1)C2` (stereo partly specified) has a Ki [1] of 160 nM, a Ki [2] of 62 nM and a Ki [3] of 1300 nM. The Ratio Ki [4] was 0.38 and the Ratio Ki [5] was 8.2.
`CN1C2CCC1[C@@H](C(=O)Nc1ccc(NC(=O)[C@H]3C4CCC(C[C@@H]3c3ccc(-c5ccsc5)cc3)N4C)cc1)[C@@H](c1ccc(-c3ccsc3)cc1)C2` showed a Ki [1] of 210 nM, a Ki [2] of 270 nM and a Ki [3] of 1900 nM. It also gave a Ratio Ki [4] of 1.3 and a Ratio Ki [5] of 9.4.
Work on `CN1C2CCC1[C@@H](C(=O)OCc1cn(CCOC(=O)[C@H]3C4CCC(C[C@@H]3c3ccc(Cl)cc3)N4C)nn1)[C@@H](c1ccc(Cl)cc1)C2` (stereo partly specified) yielded a Ki [1] of 16 nM, a Ki [2] of 27 nM and a Ki [3] of 120 nM. The Ratio Ki [4] was 1.6 and the Ratio Ki [5] was 7.3.
For `CN1C2CCC1[C@@H](C(=O)OCCCCCn1ccnn1)[C@@H](c1ccc(Cl)cc1)C2` (stereo partly specified), the Ki [1] was 5.5 nM, the Ki [2] was 20 nM and the Ki [3] was 380 nM. The Ratio Ki [4] was 3.6 and the Ratio Ki [5] was 69.
With `COC(=O)[C@@H]1C2CCC(C[C@@H]1c1ccc(-c3ccsc3)cc1)N2C` (stereo partly specified) the Ki [1] was 2.5 nM, the Ki [2] was 0.58 nM and the Ki [3] was 26 nM. It also gave a Ratio Ki [4] of 0.24 and a Ratio Ki [5] of 10.
For `CN1C2CCC1[C@@H](C(=O)Nc1ccc(CNC(=O)[C@H]3C4CCC(C[C@@H]3c3ccc(Cl)cc3)N4C)cc1)[C@@H](c1ccc(Cl)cc1)C2` (stereo partly specified), the Ki [1] was 21 nM, the Ki [2] was 1500 nM and the Ki [3] was 810 nM. The Ratio Ki [4] was 74 and the Ratio Ki [5] was 39.
Work on `COC(=O)[C@@H]1C2CCC(C[C@@H]1c1ccc(I)cc1)N2C` (stereo partly specified) yielded a Ki [1] of 3.9 nM, a Ki [2] of 4.2 nM and a Ki [3] of 19 nM. The Ratio Ki [4] was 1.1 and the Ratio Ki [5] was 4.9.
`CN1C2CCC1[C@@H](C(=O)NCCCCCCCCNC(=O)[C@H]1C3CCC(C[C@@H]1c1ccc(-c4ccsc4)cc1)N3C)[C@@H](c1ccc(-c3ccsc3)cc1)C2` gave a Ki [1] of 690 nM, a Ki [2] of 470 nM and a Ki [3] of 1700 nM. For the same molecule, the Ratio Ki [4] was 0.68 and the Ratio Ki [5] was 2.4.
For `CN1C2CCC1[C@@H](C(=O)OCc1cn(CCCCCCCOC(=O)[C@H]3C4CCC(C[C@@H]3c3ccc(Cl)cc3)N4C)nn1)[C@@H](c1ccc(Cl)cc1)C2` (stereo partly specified), the Ki [1] was 3.9 nM, the Ki [2] was 3.5 nM and the Ki [3] was 20 nM. For the same molecule, the Ratio Ki [4] was 0.89 and the Ratio Ki [5] was 5.1.
`CN1C2CCC1[C@@H](C(=O)NCc1cccc(CNC(=O)[C@H]3C4CCC(C[C@@H]3c3ccc(-c5ccsc5)cc3)N4C)c1)[C@@H](c1ccc(-c3ccsc3)cc1)C2` showed a Ki [1] of 230 nM, a Ki [2] of 860 nM and a Ki [3] of 1200 nM. For the same molecule, the Ratio Ki [4] was 3.7 and the Ratio Ki [5] was 5.1.
`CN1C2CCC1[C@@H](C(=O)N[C@H]1CC[C@H](NC(=O)[C@H]3C4CCC(C[C@@H]3c3ccc(Cl)cc3)N4C)CC1)[C@@H](c1ccc(Cl)cc1)C2` was tested, and the Ki [1] was 890 nM, the Ki [2] was 4000 nM and the Ki [3] was 4900 nM. For the same molecule, the Ratio Ki [4] was 4.6 and the Ratio Ki [5] was 5.5.
`CN1C2CCC1[C@@H](C(=O)NCCCCCCCCCCNC(=O)[C@H]1C3CCC(C[C@@H]1c1ccc(-c4ccsc4)cc1)N3C)[C@@H](c1ccc(-c3ccsc3)cc1)C2` gave a Ki [1] of 350 nM, a Ki [2] of 250 nM and a Ki [3] of 1500 nM. The Ratio Ki [4] was 0.72 and the Ratio Ki [5] was 4.4.
In the case of `CN1C2CCC1[C@@H](C(=O)NCCCCCCNC(=O)[C@H]1C3CCC(C[C@@H]1c1ccc(-c4ccsc4)cc1)N3C)[C@@H](c1ccc(-c3ccsc3)cc1)C2`, the Ki [1] is reported as 540 nM, the Ki [2] is reported as 2100 nM and the Ki [3] is reported as 2200 nM. It also gave a Ratio Ki [4] of 4 and a Ratio Ki [5] of 4.
Work on `CN1C2CCC1[C@@H](C(=O)Nc1ccc(NC(=O)[C@H]3C4CCC(C[C@@H]3c3ccc(Cl)cc3)N4C)cc1)[C@@H](c1ccc(Cl)cc1)C2` yielded a Ki [1] of 690 nM, a Ki [2] of 3200 nM and a Ki [3] of 5400 nM. The Ratio Ki [4] was 4.6 and the Ratio Ki [5] was 7.8.
Molecule `CN1C2CCC1[C@@H](C(=O)Nc1ccc(CCNC(=O)[C@H]3C4CCC(C[C@@H]3c3ccc(-c5ccsc5)cc3)N4C)cc1)[C@@H](c1ccc(-c3ccsc3)cc1)C2` (stereo partly specified) has a Ki [1] of 710 nM, a Ki [2] of 340 nM and a Ki [3] of 3300 nM. For the same molecule, the Ratio Ki [4] was 0.48 and the Ratio Ki [5] was 4.6.
For `CN1C2CCC1[C@@H](C(=O)NCc1ccc(CNC(=O)[C@H]3C4CCC(C[C@@H]3c3ccc(-c5ccsc5)cc3)N4C)cc1)[C@@H](c1ccc(-c3ccsc3)cc1)C2`, the Ki [1] was 93 nM, the Ki [2] was 160 nM and the Ki [3] was 620 nM. The Ratio Ki [4] was 1.7 and the Ratio Ki [5] was 6.7.
In the case of `CN1C2CCC1[C@@H](C(=O)N[C@H]1CC[C@H](NC(=O)[C@H]3C4CCC(C[C@@H]3c3ccc(-c5ccsc5)cc3)N4C)CC1)[C@@H](c1ccc(-c3ccsc3)cc1)C2`, the Ki [1] is reported as 1300 nM, the Ki [2] is reported as 810 nM and the Ki [3] is reported as 5000 nM. The Ratio Ki [4] was 0.62 and the Ratio Ki [5] was 3.8.
